# The sample as a whole holds a higher share of hits than the screen did.
# GSK3A inh = human GSK-3 alpha kinase inhibition | P49840 | ADP-Glo luminescence, 60 min | inhibition, % at 10 µM | actives 0.1% (n = 320,000);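 active = more than half of replicates show inhibition above 20%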;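 also: GST-tagged GSK-3 alpha with peptide substrate and 25 µM ATP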
# DYRK1A inh = inhibitors of rat Dyrk1A kinase; ADP-Glo luminescence, NFATc1 peptide; inhibition, % at 12.5 µM; actives 0.43% (n = 310,000); AID 504441; in the data active = inhibition above about 50%
# CDK5 p35 inh = CDK5/p35 (human) kinase inhibition | Recombinant CDK5/p35, ADP-Glo luminescence, 60 min | Q00535+Q15078 | AID 488839 | actives 0.01% (n = 330,000) | inhibition, % at 10 µM;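 active = highest replicate inhibition of at least 50% and at least 75% of replicates reaching 50%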
# STK33 kinase inh = inhibitors of human STK33 kinase; actives 0.073% (n = 320,000); AID 2661; Q9BYT3; inhibition, % at 10 µM; purified STK33, MBP phosphorylation, ADP-Glo luminescence;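 active = inhibition at or above 25%, using the most active replicate where run in duplicate; inactive = inhibition below 25%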
# Target sequence (Q9BYT3 whole entry, looked up): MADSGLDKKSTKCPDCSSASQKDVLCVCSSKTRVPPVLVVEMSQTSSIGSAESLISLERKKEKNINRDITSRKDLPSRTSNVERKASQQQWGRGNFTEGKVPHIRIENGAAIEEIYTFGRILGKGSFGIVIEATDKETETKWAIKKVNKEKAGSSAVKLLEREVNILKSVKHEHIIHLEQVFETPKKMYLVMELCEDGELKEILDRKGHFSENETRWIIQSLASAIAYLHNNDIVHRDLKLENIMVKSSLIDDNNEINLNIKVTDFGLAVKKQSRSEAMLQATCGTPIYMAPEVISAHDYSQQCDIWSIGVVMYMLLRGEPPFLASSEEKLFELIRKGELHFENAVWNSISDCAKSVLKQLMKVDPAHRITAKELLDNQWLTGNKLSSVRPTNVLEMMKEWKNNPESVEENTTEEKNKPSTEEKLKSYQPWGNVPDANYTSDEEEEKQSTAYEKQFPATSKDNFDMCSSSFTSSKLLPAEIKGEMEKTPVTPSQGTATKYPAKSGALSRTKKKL
# GSK3beta inhib = blocks human GSK3beta kinase activity; AID 2097; actives 0.038% (n = 300,000); activity score (negative = inhibition), % at 10 µM; GST-GSK3beta kinase, ADP-Glo luminescence, 60 min; stronger effect = lower value;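 active = more than half of replicate wells score below -50%, meaning over 50% inhibition versus plate controls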
#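 Test system: GST-tagged human GSK3beta kinase, cell-free; evaluation: activity score scaled between in-plate DMSO and GW8510 controls; measured by: ADP-Glo luminescence; incubation: 60 min reaction, RT; benchmarks: DMSO and 20 µM GW8510; reagent: peptide substrate plus 25 µM ATP (final); medium: Tris/MgCl2 kinase buffer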
# ADP-Glo artifact = interferes with ADP-Glo luciferase readout without Dyrk1A | shares compounds with DYRK1A inh | ADP-Glo luciferase artifact assay, no Dyrk1A, luminescence | AC50, µM (series often up to 12 µM) | 1,300 tested, under 10 active | AID 588348;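 active = fitted half-maximal dose AC50 no more than ten times the top valid tested dose, with luminescence dropping as dose rises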
# A number is an active result; - = inactive; . = no result shown.
SMILES,GSK3A inh,DYRK1A inh,CDK5 p35 inh,STK33 kinase inh,GSK3beta inhib,ADP-Glo artifact
COC(=O)[C@]1(CC(C)C)N[C@H](c2ccc(-c3cccc(Cl)c3)cc2)[C@@H]2C(=O)N(C)C(=O)[C@@H]21,-,55.8,-,-,-,-
Cc1nnc(N2CCc3ccccc3C2)[nH]c1=O,-,-,-,-,-,.
O=C(COC(=O)C1CCCN1C(=O)c1cccs1)Nc1ccc2c(c1)OCO2 (stereo not drawn),-,-,-,-,-,.
Cc1cc(C)cc(NC(=S)N2CCC(NC(=O)C3CC3)CC2)c1,-,-,-,-,-,.
c1csc(C2=Nn3c(nnc3-c3ccncc3)SC2)c1,87,-,-,-,-,.
Cc1c(N(C)C(=O)C2CCCN2S(=O)(=O)c2ccccc2)c(=O)n(-c2ccccc2)n1C (stereo not drawn),-,-,-,-,-,.
CC1CN(S(=O)(=O)c2cccc(C(=O)OCC(=O)N3CCCCCC3)c2)CC(C)O1 (stereo not drawn),-,-,-,-,.,.
O=C(NNC1=C(C(=O)C(F)(F)F)CCC1)c1ccccc1O,-,56,-,-,-,-
O=C(O)C(Cc1ccccc1)N1C(=O)c2c(Cl)c(Cl)c(Cl)c(Cl)c2C1=O (stereo not drawn),-,.,-,-,-,.
O=S1(=O)N=C(N(Cc2cccs2)c2ccc(O)cc2)c2ccccc21,-,73.3,-,-,-,-
N#CCSc1nc(Nc2ccc3c(c2)OCO3)c2ccccc2n1,-,59.6,-,-,-,-
O=C(CSc1nnc(-c2ccc(Cl)cc2Cl)n1C1CCCCC1)NC1CCS(=O)(=O)C1 (stereo not drawn),-,-,-,-,-,.
Fc1ccc(-c2nnc3sc(C4COc5ccccc5O4)nn23)cc1 (stereo not drawn),-,67.5,-,-,-,-
CCCn1cnc2scc(-c3ccc(OC)cc3)c2c1=O,-,60.1,-,-,-,-
CCCN1CCN(c2ncnc3scc(C4COc5ccccc5O4)c23)CC1 (stereo not drawn),-,56.8,-,-,-,-
O=C(Nc1ccc(Cl)cc1)c1cc(-c2cccs2)on1,-,-,-,-,-,.
O=C(Nc1ccccc1C(=O)O)c1cccc(C(=O)Nc2ccccc2C(=O)O)c1,-,-,-,57,-,.
O=C(O)c1cccc(-c2ccc(/C=N/Nc3ccc([N+](=O)[O-])cc3)o2)c1,-,59.9,-,-,-,-
Cc1cc([N+](=O)[O-])nn1Cc1ccccc1F,-,51,-,-,-,-
Nc1nc(N)c2c(ccc3nccc32)[nH]1,-,55.0,-,-,-,-
COc1ccc(/C=C2\SC(N3CCc4ccccc4C3)=NC2=O)cc1,-,70.4,-,-,-,-
CCN(C(=O)c1cc2c(=O)n3cccc(C)c3nc2s1)C1CCCCC1,-,-,-,-,-,.
Cc1cccc(Cl)c1OCCCCn1ccnc1,-,56.2,-,-,-,-
Cc1nn(-c2ccccc2)c(C)c1S(=O)(=O)O,-,-,-,-,-,.
CNC(=O)CN1C(=O)c2cccc3cccc1c23,.,-,-,-,-,.
SMILES,GSK3A inh,DYRK1A inh,CDK5 p35 inh,STK33 kinase inh,GSK3beta inhib,ADP-Glo artifact
COC(=O)c1sccc1NC(=O)Cn1cnc2c1c(=O)n(C)c(=O)n2C,-,-,-,-,-,.
O=C1NC(=S)SC1=Cc1ccccc1Br,.,-,-,.,.,.
c1ccc(C2=Nn3c(nnc3-c3cccs3)SC2)cc1,-,.,-,-,-,.
COc1ccc(Nc2ncnc3ccccc23)c(OC)c1,-,-,-,-,-,.
O=C(O)c1[nH]c2ccc(Cl)cc2c1CCN1C(=O)c2ccccc2C1=O,-,66.3,-,-,-,-
O=Cc1ccc(N2Cc3ccccc3C2)cc1,-,-,-,-,-,.
Cc1cc(C)cc(N(CC(=O)NC2CCCC2)C(=O)CNC(=O)c2ccco2)c1,-,-,-,-,-,.
Cc1ccc(Nc2cc(C)c3c(O)cccc3n2)cc1C,-,-,-,-,-,.
COc1ccc(-c2cn[nH]c2C)cc1,-,62.6,-,-,-,-
Cc1ccc(C2(C)CC(C)(C)N(C(=O)CSc3nnc(C)s3)c3ccccc32)cc1 (stereo not drawn),-,-,-,-,-,.
O=C1C(c2ccncc2)=C(O)c2ccccc21,-,-,-,27,-,.
N#Cc1c(N)nc2c3c(sc(=N)c2c1N)NC(=O)CC3c1c(F)cccc1Cl (stereo not drawn),-,67.2,-,-,-,-
CCCCOC(=O)C1CN(c2ccccc2)N=C1C(=O)OCC (stereo not drawn),-,-,-,-,-,.
CC1Cc2ccccc2N1c1ncnc2nc[nH]c12 (stereo not drawn),-,71.5,-,-,-,-
Cn1nnnc1Sc1ncnc2scc(-c3ccc(-c4ccccc4)cc3)c12,-,-,-,-,.,.
Cc1cc(=O)oc2ccc(OC(=O)c3cccc(S(=O)(=O)N4CCOCC4)c3)cc12,-,54.1,-,-,-,-
Cc1nc(C(=O)NNC(=O)Nc2ccc(Cl)cc2)cs1,-,-,-,-,-,.
CCOC(=O)c1[nH]cnc1C(=O)O,-,-,-,-,-,.
O=C(CN1C(=O)NC2(CCCCCC2)C1=O)NCCc1ccccc1,-,-,-,-,.,.
Nc1nc(NC2CCCCC2)nc(NCCO)c1[N+](=O)[O-],86,-,-,-,-58,.
COc1ccc(N2C(=O)C3CCCN3C2c2cc(OC)c(OC)c(OC)c2)cc1 (stereo not drawn),.,61.5,-,-,-,-
CN(C)CCCNc1ccc(-c2cc(Nc3cccc(Cl)c3)ncn2)cn1,-,-,-,-,-86,.
CCN1CCN(Cc2ccc(NC(=O)c3ccc(C)c(/C=C/c4cnc(Nc5cc(N6CCNCC6)nc(C)n5)cn4)c3)cc2C(F)(F)F)CC1,-,51.7,-,-,-,-
COc1cccc(Nc2ncnc3ccccc23)c1,-,73.3,-,-,-,-
Cn1nnnc1Sc1ncnc2scc(-c3cccs3)c12,-,59,-,-,.,.
SMILES,GSK3A inh,DYRK1A inh,CDK5 p35 inh,STK33 kinase inh,GSK3beta inhib,ADP-Glo artifact
Cc1ccc(-n2c(=O)c3c4c(sc3n3c(=S)[nH]nc23)CCC4)cc1,-,-,-,-,-,.
CCOC(=O)C1=C(c2ccccc2)Nc2nc(C)nn2C1c1cccc(OC)c1OC (stereo not drawn),-,-,-,-,-,.
CN(c1ccccc1)c1nc(N)c([N+](=O)[O-])c(NC2CCCCC2)n1,-,-,-,-,-,.
COc1ccc(-c2nnc(N(C)C(=O)C3CCOC3)s2)cc1 (stereo not drawn),-,-,-,-,-,.
Cc1ccccc1Nc1cc(C)c2c(O)cccc2n1,-,60.4,-,-,-,-
Oc1ccc(Br)cc1-c1cc(-c2ccccc2Cl)[nH]n1,-,-,-,-,-,.
NCCCNc1nc(N)c([N+](=O)[O-])c(NC2CCCCC2)n1,73,-,-,-,-,.
c1ccc(CNc2ncnc3scc(-c4cccs4)c23)nc1,57,-,-,-,-,.
COc1cc([N+](=O)[O-])cc(/C=N/NC(=O)C(O)(c2ccccc2)c2ccccc2)c1O,-,-,-,-,-,.
O=C(NCc1ccccc1)C1=C[C@H](c2ccccc2)C[C@H](OCc2ccc(CO)cc2)O1,-,51.7,-,-,-,-
